Measurements as given in PMC7172891 (Peptides, 2008).

Tests used:
HSV-1 = HSV-1 virus entry assay: plaque inhibition on Vero cells; assay type: cell-based; settings: for inhibition of HSV-1 infectivity, cell pre-exposure: peptide 250 μM, Vero cells treated with peptide before viral challenge; for activity in dose-dependent inhibition assay of HSV entry: co-treatment, up to 500 μM, Vero cells
[1] = PC/Chol (1:1) LUV, probe dilution assay; cited from earlier work
HIV-1 = settings: cited from earlier work
[2] = tested on: parainfluenza-2 virus (PIV-2); experiment: Inhibition of PIV-2 infectivity, co-exposure mode; assay type: cell-based; settings: peptide 250 and 500 μM
How it was run: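 Co-exposure: cells and virus inoculum incubated together with peptide for 45 min at 37 °C. Non-penetrated virus inactivated with low-pH citrate buffer. Cells then held 48 h at 37 °C in DMEM with CMC, and plaques counted. Run in triplicate. Percent inhibition calculated against no-peptide control, with standard deviations; scrambled peptides run in parallel.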

[3] = Circular dichroism: helix content and oligomeric state; assay type: physicochemical; settings: for ratio θ222/θ208 (monomer about 0.8, oligomer above 1.0) / percentage of helix (CD, ellipticity at 222 nm): peptide 20 μM
How it was run: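 CD spectra at room temperature in 1.0 or 0.1 cm quartz cells. Peptide 20 μM titrated in varying % TFE; 5–200 μM series in buffer, 20% TFE and […]. For lipid samples, peptide in TFE was mixed with lipid in chloroform, dried, lyophilised and rehydrated in water to 0.9 mM final lipid. Scans averaged (three, 260–195 nm), blank-corrected, converted to MRE.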

[4] = Native gel electrophoresis: oligomeric state of peptides; assay type: physicochemical; settings: without SDS and with 4 mM and 5 mM SDS
How it was run: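 Peptide solution (1 mM in phosphate buffer pH 7.3, before mixing) incubated alone or with 4 or 5 mM SDS for 5 min at 25 °C. Non-denaturing PAGE with 4% stacking and 12% separating gel, run 2.5 h at constant 30 mA. Bands visualised with Coomassie R-250.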

[5] = Solubility / precipitation observations; assay type: physicochemical

AAHLIDALYAEFLGGRVLTTPVVHRALFYASAVLRQPFLAGVPSA [gH493–537]
inhibition of HSV-1 infectivity, post-exposure treatment (HSV-1; peptide 250 μM added after 45 min infection of Vero cells): not active | inhibition of HSV-1 infectivity, cell pre-exposure (HSV-1): not active | ability to induce fusion of vesicles (lipid mixing), previously reported [1]: able to induce fusion

Enfuvirtide
inhibition of HIV-1 (HIV-1): active at low nanomolar concentration

GLASTLTRWAHYNALIRAF [gH626–644]
inhibition of HSV-1 infectivity, cell pre-exposure (HSV-1): partially inhibit viral entry | effect on parainfluenzavirus-2 (PIV-2) infectivity [2]: none of these peptides exerted any significant effect | ratio θ222/θ208 (monomer about 0.8, oligomer above 1.0) ([3]; 20% TFE, TFE titration): approximately 1.05 | helicity (CD, ellipticity at 222 nm) ([3]; 20% TFE, peptide 5 μM): about 19% | percentage of helix (CD, ellipticity at 222 nm) ([3]; 20% TFE, room temperature): 27% | ratio θ222/θ208 over peptide concentration ([3]; 20% TFE, peptide 5–200 μM): around 1 | concentration at which the peptide already oligomerises (CD) ([3]; CD data): 50 µM | conformation in buffer solution (CD) ([3]; buffer solution, spectra unaltered over 5–200 μM): random coil conformation | ratio θ222/θ208 (monomer about 0.8, oligomer above 1.0) ([3]; higher percentages of TFE): 0.76 | percentage of helix (CD, ellipticity at 222 nm) ([3]; increasing (higher) concentrations of TFE): approximately 35% | oligomer order in NATIVE-PAGE [4]: forms higher order oligomers compared to gH493–512 | precipitation in inhibition experiments ([5]; 500 μM): probably indicating a precipitation of the peptide at this concentration | precipitation / macroscopic aggregation ([5]; in presence of membranes, concentrations assayed in CD studies (5–200 μM)): did not precipitate or otherwise form macroscopic aggregates | ability to induce fusion of vesicles (lipid mixing), previously reported [1]: able to induce fusion

RLTGLLATSGFAFVNAAHANGAVCLSDLLGFLAHSRALAG [gH381–420]
activity in dose-dependent inhibition assay of HSV entry (HSV-1): non-significant activity | ability to induce fusion of vesicles (lipid mixing), previously reported [1]: able to induce fusion

TWLATRGLLRSPGRYVYFSPSASTWPVGIWTTGELVLGCDAAL [gH220–262]
activity in dose-dependent inhibition assay of HSV entry (HSV-1): non-significant activity | ability to induce fusion of vesicles (lipid mixing), previously reported [1]: able to induce fusion
